Data: ChEMBL document CHEMBL3352465, “The SAR development of substituted purine derivatives as selective CB2 agonists for the treatment of chronic pain” (Bioorg Med Chem Lett, 2014)
In brackets after ≈: the same amount, converted by molar mass.

How the values were obtained:
[1] = target: T1, Cannabinoid receptor 2 (Homo sapiens, UniProt P34972); assay: Agonist activity at human CB2 receptor expressed in CHO cells by [35S]-GTPgammaS binding assay; assay type: functional, cell-based
[2] = target: T1, Cannabinoid receptor 2; assay: Agonist activity at human CB2 receptor expressed in CHO cells by [35S]-GTPgammaS binding assay relative to control; assay type: functional, cell-based
[3] = target: T2, Cannabinoid receptor 1 (Homo sapiens, UniProt P21554); assay: Agonist activity at human CB1 receptor expressed in Sf9 cells by [35S]-GTPgammaS binding assay; assay type: functional
T2 sequence (P21554 whole entry): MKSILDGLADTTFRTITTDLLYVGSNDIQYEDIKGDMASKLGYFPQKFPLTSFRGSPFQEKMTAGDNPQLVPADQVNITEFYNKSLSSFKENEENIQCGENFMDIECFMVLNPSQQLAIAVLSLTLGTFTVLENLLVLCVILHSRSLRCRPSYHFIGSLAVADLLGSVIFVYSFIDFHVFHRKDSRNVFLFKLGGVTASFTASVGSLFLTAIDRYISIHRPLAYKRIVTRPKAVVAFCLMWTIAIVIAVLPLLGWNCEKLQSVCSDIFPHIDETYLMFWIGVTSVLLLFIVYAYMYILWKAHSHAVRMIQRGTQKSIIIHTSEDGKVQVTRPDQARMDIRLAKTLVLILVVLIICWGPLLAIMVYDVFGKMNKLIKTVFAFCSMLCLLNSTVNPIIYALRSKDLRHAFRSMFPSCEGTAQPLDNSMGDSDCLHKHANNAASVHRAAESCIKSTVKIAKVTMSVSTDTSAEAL

[4] = target: T2, Cannabinoid receptor 1; assay: Agonist activity at human CB1 receptor expressed in Sf9 cells by [35S]-GTPgammaS binding assay relative to control; assay type: functional
[5] = Drug metabolism in human liver microsomes at 2 uM after 0.5 hr by LC/MS/MS analysis; assay type: ADME; conditions: read-out: Drug metabolism
[6] = Drug metabolism in rat liver microsomes at 2 uM after 0.5 hr by LC/MS/MS analysis; assay type: ADME; conditions: read-out: Drug metabolism
[7] = Drug metabolism in dog liver microsomes at 2 uM after 0.5 hr by LC/MS/MS analysis; assay type: ADME, Canis lupus familiaris; conditions: read-out: Drug metabolism
[8] = species: Rattus norvegicus; assay: Inhibition of GABA gated chloride channel in rat cortex at 10 uM by radioligand binding assay
In short: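 Radioligand binding to GABA-gated chloride channels from rat, run by an outside contract lab.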

[9] = Inhibition of GABA gated chloride channel in rat cortex by radioligand binding assay
[10] = Oral bioavailability in Beagle dog at 1 mg/kg; assay type: ADME, organism-based, Canis lupus familiaris; conditions: in vivo
In short: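 Plasma PK after intravenous and oral dosing at 1 mg/kg each route; male Sprague-Dawley rats and male Beagle dogs. Clearance and steady-state volume from the iv leg, half-life and bioavailability from the po leg.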

[11] = Lipophilicity, log P of the compound; assay type: physicochemical; conditions: octanol/water
[12] = Aqueous solubility of the compound at pH 6.5; assay type: physicochemical
In short: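 Aqueous solubility measured at pH 6.5.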

[13] = Dissociation constant, pKa of the compound; assay type: physicochemical

T1 sequence (P34972 whole entry): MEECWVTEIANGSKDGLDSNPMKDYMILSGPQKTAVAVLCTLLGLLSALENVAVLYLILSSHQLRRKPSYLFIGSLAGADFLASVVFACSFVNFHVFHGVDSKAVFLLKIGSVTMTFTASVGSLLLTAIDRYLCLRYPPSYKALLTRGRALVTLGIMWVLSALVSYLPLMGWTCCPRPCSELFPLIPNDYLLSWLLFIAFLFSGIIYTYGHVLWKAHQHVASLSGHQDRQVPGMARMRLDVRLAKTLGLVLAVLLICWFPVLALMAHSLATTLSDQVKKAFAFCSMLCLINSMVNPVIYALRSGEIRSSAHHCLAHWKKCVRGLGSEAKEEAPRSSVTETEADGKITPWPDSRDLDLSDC

Structure (SMILES) | EC50 [1] | Efficacy [2] | EC50 [3] | Efficacy [4] | metabolised at 0.5 h, 2 µM [5] | metabolised at 0.5 h, 2 µM [6] | metabolised at 0.5 h, 2 µM [7] | inhibition [8] | Ki [9] | bioavailability [10] | logP [11] | solubility [12] | pKa [13]
CCN1CCN(c2nc(C)nc3c2nc(-c2ccccc2Cl)n3CCCOC)CC1 | 4.3 nM | 96.5% | 1380 nM | 25.7% | 36% | 71% | 99% | – | – | – | – | – | –
Cc1nc(N2CCN(C)CC2)c2nc(-c3ccccc3Cl)n(C3CCOCC3)c2n1 [LY2828360] | – | – | – | – | – | – | – | 85% | 2200 nM | 76% | 3.2 | 100 µg/mL (≈ 234 µM) | 7.2
CCN1CCN(c2nc(C)nc3c2nc(-c2ccccc2Cl)n3CCOC)CC1 | – | – | – | – | – | – | – | 97% | – | – | – | – | –
COC(=O)NCCn1c(-c2ccccc2Cl)nc2c(N3CCN(C)CC3)nc(C)nc21 | – | – | – | – | 14% | 25% | 62% | – | – | – | – | – | –
Cc1nc(N2CCN(C)CC2)c2nc(-c3ccccc3Cl)n(CC(C)(C)O)c2n1 | 5.9 nM | 85.4% | > 100000 nM | – | 24% | 92% | 52% | 83% | – | – | – | – | –
